Measured values from ChEMBL document CHEMBL1140159, “Gedunin, a novel hsp90 inhibitor: semisynthesis of derivatives and preliminary structure-activity relationships” (J Med Chem, 2008).

Assays:
MCF7 = assay: Antiproliferative activity against human MCF7 cells after 72 hrs; assay type: functional, cell-based; conditions: MCF7, 72 h
Procedure, shortened: (§1)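 Cells were grown in a 1:1 Advanced DMEM/F12 mix with nonessential amino acids, 2 mM L-glutamine, penicillin/streptomycin and 10% FBS at 37 °C and 5% CO₂. They were seeded at 2000/well and left to attach overnight, then dosed over a concentration range (1% DMSO final) for 72 h. Viable cells were read by MTS/PMS, normalised to 1% DMSO controls (100%), and IC50 was taken from a nonlinear dose–response fit; three experiments, each in triplicate.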

SK-BR-3 = assay: Antiproliferative activity against human SKBr3 cells after 72 hrs; assay type: functional, cell-based; conditions: SK-BR-3, 72 h; procedure, shortened: as §1

Row | IC50 (MCF7) [µM] | IC50 (SK-BR-3) [µM] | SMILES
1 | > 100 | > 100 | CC(=O)O[C@@H]1C[C@H]2C(C)(C)/C(=N/OCc3ccccc3)C=C[C@]2(C)[C@H]2CC[C@@]3(C)[C@@H](c4ccoc4)OC(=O)[C@H]4O[C@]43[C@@]21C
2 | 10.9 | 4.49 | CC1(C)C(=O)C=C[C@]2(C)[C@H]3CC[C@@]4(C)[C@@H](c5ccoc5)OC(=O)[C@H]5O[C@]54[C@]3(C)C(=O)C[C@@H]12
3 | 33.2 | 26.5 | CC(=O)O[C@@H]1C[C@H]2C(C)(C)/C(=N/O)C=C[C@]2(C)[C@H]2CC[C@@]3(C)[C@@H](c4ccoc4)O/C(=N\O)[C@H]4O[C@]43[C@@]21C
4 | > 100 | > 100 | CC1(C)C(=O)C=C[C@]2(C)[C@H]3CC[C@@]4(C)[C@@H](c5ccoc5)OC(=O)[C@H]5O[C@]54[C@]3(C)[C@H](OCc3ccccc3)C[C@@H]12
5 | > 100 | > 100 | CCC(=O)O[C@@H]1C[C@H]2C(C)(C)C(=O)C=C[C@]2(C)[C@H]2CC[C@@]3(C)[C@@H](c4ccoc4)OC(=O)[C@H]4O[C@]43[C@@]21C
6 | 14.8 | 12.1 | CCO[C@@H]1C[C@H]2C(C)(C)C(=O)C=C[C@]2(C)[C@H]2CC[C@@]3(C)[C@@H](c4ccoc4)OC(=O)[C@H]4O[C@]43[C@@]21C
7 | 38.9 | 13 | CO[C@@H]1C[C@H]2C(C)(C)C(=O)C=C[C@]2(C)[C@H]2CC[C@@]3(C)[C@@H](c4ccoc4)OC(=O)[C@H]4O[C@]43[C@@]21C
8 | 47.7 | 82.4 | CC(=O)O[C@@H]1C[C@H]2C(C)(C)C(O)C=C[C@]2(C)[C@H]2CC[C@@]3(C)C(c4ccoc4)OC(O)[C@H]4O[C@]43[C@@]21C (single isomer, unassigned)
9 | > 100 | > 100 | CC(=O)O[C@@H]1C[C@H]2C(C)(C)C(=O)C(O)C(O)[C@]2(C)[C@H]2CC[C@@]3(C)[C@@H](c4ccoc4)OC(=O)[C@H]4O[C@]43[C@@]21C (some centres not stated)
10 | > 100 | > 100 | CCO/N=C1\C=C[C@]2(C)[C@H]3CC[C@@]4(C)[C@@H](c5ccoc5)OC(=O)[C@H]5O[C@]54[C@]3(C)[C@H](OC(C)=O)C[C@H]2C1(C)C
11 | > 100 | > 100 | CC(=O)OC1C=C[C@]2(C)[C@H]3CC[C@@]4(C)C(c5ccoc5)OC(=O)[C@H]5O[C@]54[C@]3(C)[C@H](OC(C)=O)C[C@H]2C1(C)C (single isomer, unassigned)
12 | > 100 | > 100 | CC(=O)O[C@@H]1C[C@H]2C(C)(C)C(=O)CC[C@]2(C)[C@H]2CC[C@@]3(C)[C@@H](c4ccoc4)OC(=O)[C@H]4O[C@]43[C@@]21C
13 | > 100 | > 100 | CC(=O)O[C@@H]1C[C@H]2C(C)(C)C(=O)C3OC(C)(C)OC3[C@]2(C)[C@H]2CC[C@@]3(C)C(c4ccoc4)OC(=O)[C@H]4O[C@]43[C@@]21C (single isomer, unassigned)
14 | > 100 | > 100 | CO/N=C1\C=C[C@]2(C)[C@H]3CC[C@@]4(C)[C@@H](c5ccoc5)OC(=O)[C@H]5O[C@]54[C@]3(C)[C@H](OC(C)=O)C[C@H]2C1(C)C
15 | 37.3 | 18.1 | CCCO[C@@H]1C[C@H]2C(C)(C)C(=O)C=C[C@]2(C)[C@H]2CC[C@@]3(C)[C@@H](c4ccoc4)OC(=O)[C@H]4O[C@]43[C@@]21C
16 | 8.84 | 3.22 | CC(=O)O[C@@H]1C[C@H]2C(C)(C)C(=O)C=C[C@]2(C)[C@H]2CC[C@@]3(C)[C@H](c4ccoc4)OC(=O)[C@H]4O[C@]43[C@@]21C [GEDUNIN]
17 | 9.79 | 7.05 | CC1(C)C(=O)C=C[C@]2(C)[C@H]3CC[C@@]4(C)[C@@H](c5ccoc5)OC(=O)[C@H]5O[C@]54[C@]3(C)[C@H](OC(N)=O)C[C@@H]12
18 | > 100 | > 100 | CC(=O)O[C@@H]1C[C@H]2C(C)(C)C(O)CC[C@]2(C)[C@H]2CC[C@@]3(C)[C@@H](c4ccoc4)OC(O)[C@H]4O[C@]43[C@@]21C (some centres not stated)
19 | 54.3 | 47.7 | CC(=O)O[C@@H]1C[C@H]2C(C)(C)C(O)C=C[C@]2(C)[C@H]2CC[C@@]3(C)C(c4ccoc4)OC(=O)[C@H]4O[C@]43[C@@]21C (single isomer, unassigned)

Row | SMILES | IC50 (MCF7) [µM] | IC50 (SK-BR-3) [µM]
20 | CC1(C)C(=O)[C@H]2O[C@H]2[C@]2(C)[C@H]3CC[C@@]4(C)C(c5ccoc5)OC(=O)[C@H]5O[C@]54[C@]3(C)[C@H](O)C[C@@H]12 (single isomer, unassigned) | > 100 | > 100
21 | CC1(C)C(=O)C=C[C@]2(C)[C@H]3CC[C@@]4(C)[C@H](c5ccoc5)OC(=O)[C@H]5O[C@]54[C@]3(C)[C@H](O)C[C@@H]12 [DEACETYLGEDUNIN] | 29 | 21.1
